Results on eight compounds are retold here after ChEMBL document CHEMBL1124946, “Cephalosporins to carbapenems: 1-oxygenated carbapenems and carbapenams” (1990).

Assay [1] relates to Citrobacter koseri. Put plainly: In vitro minimal inhibitory concentration (MIC) in brain-heart infusion broth in the presence of hog liver esterase(1:1.5) in Citrobacter diversus 031. The assay is classed as functional. The procedure, abridged:
(§1)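 Two-fold serial broth dilution in brain-heart infusion broth. POM ester prodrugs were incubated with hog liver esterase (1:1.5) in the broth so the ester is converted in situ to the free acid. The MIC is the lowest concentration that inhibits growth.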

In assay [2] the test system is Staphylococcus aureus. In words: In vitro minimal inhibitory concentration (MIC) in brain-heart infusion broth in the presence of hog liver esterase(1:1.5) in Staphylococcus aureus 400. The assay is classed as functional. The procedure, abridged:
as §1

Another assay relates to Morganella morganii. In words: In vitro minimal inhibitory concentration (MIC) in brain-heart infusion broth in the presence of hog liver esterase(1:1.5) in Morganella morganii 001. Type of assay: functional. In outline: as §1
Assay [3] can be described thus: In vitro minimal inhibitory concentration (MIC) in brain-heart infusion broth in the presence of hog liver esterase(1:1.5) in Serr. marc. 095. The assay is classed as functional. As to conditions: Serratia marcescens. In outline: as §1
Assay [4] has as its system Escherichia coli. Put plainly: In vitro minimal inhibitory concentration (MIC) in brain-heart infusion broth in the presence of hog liver esterase(1:1.5) in Escherichia coli 129. Type of assay: functional. In outline:
as §1

The subject of assay [5] is Staphylococcus aureus. Put plainly: In vitro minimal inhibitory concentration (MIC) in brain-heart infusion broth in the presence of hog liver esterase(1:1.5) in Staphylococcus aureus 005. Type of assay: functional. The procedure, abridged: as §1
For assay [6], the system named is Klebsiella pneumoniae. In words: In vitro minimal inhibitory concentration in brain-heart infusion broth in presence of hog liver esterase(1:1.5) in Klebsiella pneumoniae 079. Type of assay: functional. In outline: as §1
The test system of assay [7] is Enterobacter cloacae. Put plainly: In vitro minimal inhibitory concentration (MIC) in brain-heart infusion broth in the presence of hog liver esterase(1:1.5) in […] 009. Type of assay: functional. In outline: as §1
The next assay deals with Pseudomonas aeruginosa. Put plainly: In vitro minimal inhibitory concentration (MIC) in brain-heart infusion broth in the presence of hog liver esterase(1:1.5) in Pseudomonas aeruginosa 104. Type of assay: functional. The procedure, abridged:
as §1

Assay [8] relates to Escherichia coli. Put plainly: In vitro minimal inhibitory concentration (MIC) in brain-heart infusion broth in the presence of hog liver esterase(1:1.5) in Escherichia coli 266. The assay is classed as functional. In outline:
as §1

The next assay concerns Haemophilus influenzae. In words: In vitro minimal inhibitory concentration (MIC) in brain-heart infusion broth in the presence of hog liver esterase(1:1.5) in Haemophilus influenzae 012.
A further assay concerns Streptococcus pyogenes. Put plainly: In vitro minimal inhibitory concentration (MIC) in brain-heart infusion broth in the presence of hog liver esterase(1:1.5) in Streptococcus pyogenes 203. The assay is classed as functional. In outline: as §1
Assay [9] relates to Klebsiella pneumoniae. Put plainly: In vitro minimal inhibitory concentration (MIC) in brain-heart infusion broth in the presence of hog liver esterase(1:1.5) in Klebsiella pneumoniae 009. The assay is classed as functional. In outline: as §1
For assay [10], the system named is Citrobacter koseri. Put plainly: In vitro minimal inhibitory concentration in brain-heart infusion broth in presence of hog liver esterase(1:1.5) in Citrobacter diversus 031. Type of assay: functional. The procedure, abridged:
as §1

The subject of assay [11] is Klebsiella pneumoniae. Put plainly: In vitro minimal inhibitory concentration in brain-heart infusion broth in the presence of hog liver esterase(1:1.5) in Klebsiella pneumoniae 079. Type of assay: functional. The procedure, abridged: as §1
Assay [12] concerns Enterobacter cloacae. Put plainly: In vitro minimal inhibitory concentration in brain-heart infusion broth in the presence of hog liver esterase(1:1.5) in […] 009. Type of assay: functional. The procedure, abridged: as §1

For the compound `C[C@H]1C(=O)[C@@H]2[C@H](NC(=O)OCc3ccccc3)C(=O)N2[C@H]1C(=O)OCOC(=O)C(C)(C)C`, the MIC in the assay on Citrobacter koseri [1] was over 200 µg/mL; in the assay on Staphylococcus aureus [2], over 200 µg/mL; with Morganella morganii, over 200 µg/mL; in assay [3], over 200 µg/mL; in the assay on Escherichia coli [4], over 200 µg/mL; in the assay with Staphylococcus aureus [5] it was 100 µg/mL. Moreover, the MIC with Klebsiella pneumoniae [6], in the assay on Enterobacter cloacae [7], with Pseudomonas aeruginosa and in the assay on Escherichia coli [8] was over 200 µg/mL in each case.
Take `CC1=C(C(=O)OCOC(=O)C(C)(C)C)N2C(=O)[C@H]([C@@H](C)O)[C@H]2C1O` (stereo partly drawn): the MIC was 1.56 µg/mL with Staphylococcus aureus [2]; 6.25 µg/mL in the assay with Haemophilus influenzae; 50 µg/mL in the assay on Morganella morganii; 0.78 µg/mL with Streptococcus pyogenes; 6.25 µg/mL with Escherichia coli [4]; 3.12 µg/mL in the assay with Staphylococcus aureus [5]. In addition, the MIC in the assay with Klebsiella pneumoniae [9] is 6.25 µg/mL; in the assay on Enterobacter cloacae [7] it was 12.5 µg/mL; in the assay with Pseudomonas aeruginosa, 100 µg/mL; in the assay with Escherichia coli [8], 6.25 µg/mL.
Take `CC(=O)OC1[C@H](C)C(C(=O)OCOC(=O)C(C)(C)C)N2C(=O)[C@H](NC(=O)COc3ccccc3)[C@@H]12` (stereo partly drawn): the MIC (in the assay on Citrobacter koseri [10]; in the assay on Klebsiella pneumoniae [11]; in the assay on Staphylococcus aureus [2]; in the assay with Morganella morganii; in [3]; in the assay on Escherichia coli [4]) was over 200 µg/mL each time. In addition, the MIC with Staphylococcus aureus [5], in the assay on Enterobacter cloacae [7], in the assay with Pseudomonas aeruginosa and in the assay with Escherichia coli [8] was over 200 µg/mL in each case.
For `CCN1CCN(C(=O)N[C@@H](C(=O)N[C@@H]2C(=O)N3[C@@H]2C(O)[C@H](C)[C@@H]3C(=O)OCOC(=O)C(C)(C)C)c2ccccc2)C(=O)C1=O` (stereo partly drawn), the MIC with Citrobacter koseri [10] was 12.5 µg/mL; in the assay on Klebsiella pneumoniae [11], 12.5 µg/mL; in the assay with Staphylococcus aureus [2], over 200 µg/mL; with Morganella morganii, under 0.39 µg/mL; in assay [3], 25 µg/mL; in the assay with Escherichia coli [4], over 200 µg/mL. The MIC with Staphylococcus aureus [5] was 25 µg/mL; in the assay on Enterobacter cloacae [7], 12.5 µg/mL; in the assay on Pseudomonas aeruginosa it was 200 µg/mL; in the assay on Escherichia coli [8], 6.25 µg/mL.
As to `C[C@H]1C(O)[C@@H]2[C@H](NC(=O)COc3ccccc3)C(=O)N2[C@H]1C(=O)OCOC(=O)C(C)(C)C` (stereo partly drawn), the MIC in the assay on Citrobacter koseri [1] was over 200 µg/mL; in the assay on Staphylococcus aureus [2], 50 µg/mL; in the assay with Morganella morganii, over 200 µg/mL; in assay [3], over 200 µg/mL; in the assay on Escherichia coli [4] it was over 200 µg/mL; in the assay on Staphylococcus aureus [5], 25 µg/mL. The MIC with Klebsiella pneumoniae [6], in the assay on Enterobacter cloacae [7], in the assay on Pseudomonas aeruginosa and with Escherichia coli [8] was over 200 µg/mL throughout.
For `N[C@@H](C(=O)N[C@@H]1C(=O)N2C(C(=O)O)=C(Cl)CS[C@H]12)c1ccccc1` [CEFACLOR ANHYDROUS], the MIC with Staphylococcus aureus [2] is 3.12 µg/mL; in the assay with Haemophilus influenzae, 3.12 µg/mL; in the assay with Morganella morganii, over 200 µg/mL; with Streptococcus pyogenes, 0.05 µg/mL; in the assay on Escherichia coli [4] it was 50 µg/mL; in the assay with Staphylococcus aureus [5], 1.56 µg/mL. Besides, the MIC in the assay with Klebsiella pneumoniae [9] is 1.56 µg/mL; in the assay with Enterobacter cloacae [7] it was over 200 µg/mL; with Pseudomonas aeruginosa, over 200 µg/mL; with Escherichia coli [8], 3.12 µg/mL.
For the compound `CC1(C)S[C@@H]2[C@H](NC(=O)COc3ccccc3)C(=O)N2[C@H]1C(=O)O` [PENICILLIN V], the MIC in the assay with Citrobacter koseri [1] is over 200 µg/mL; with Klebsiella pneumoniae [11] it was over 200 µg/mL; in the assay on Enterobacter cloacae [12] it was over 200 µg/mL; in the assay on Staphylococcus aureus [2], 50 µg/mL; in the assay with Haemophilus influenzae it was 6.25 µg/mL; in the assay on Morganella morganii it was over 200 µg/mL. Moreover, the MIC in [3] is over 200 µg/mL; in the assay on Streptococcus pyogenes, under 0.025 µg/mL; in the assay with Escherichia coli [4], over 200 µg/mL; in the assay on Staphylococcus aureus [5] it was under 0.025 µg/mL; in the assay with Klebsiella pneumoniae [9] it was over 200 µg/mL; in the assay with Pseudomonas aeruginosa, over 200 µg/mL. Besides, the MIC in the assay on Escherichia coli [8] was determined as 100 µg/mL.
In the case of `C[C@@H](O)[C@H]1C(=O)N2C(C(=O)O)=C(SCCN)C[C@H]12` [THIENAMYCIN], the MIC in the assay on Staphylococcus aureus [2] was under 0.025 µg/mL; in the assay on Haemophilus influenzae, 0.78 µg/mL; in the assay with Morganella morganii, 6.25 µg/mL; with Streptococcus pyogenes, under 0.025 µg/mL; with Escherichia coli [4] it was 0.39 µg/mL; in the assay on Staphylococcus aureus [5] it was under 0.025 µg/mL. The MIC in the assay with Klebsiella pneumoniae [9] is 0.2 µg/mL; in the assay on Enterobacter cloacae [7] it was 0.39 µg/mL; in the assay on Pseudomonas aeruginosa, 3.12 µg/mL; in the assay with Escherichia coli [8], 0.1 µg/mL.
